Screening results as filed in PubChem.
ABCB1 inh – inhibitors of human ABCB1 transporter, ABCG2 counter-screen; P08183; CCRF-Adr cells, JC-1 efflux, flow cytometry; inhibition, % at 6.6 µM; 0.067% of 190,000 active; AID 1326; in the data active = inhibition above about 40%;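 note: 0% = vehicle and 100% = reference inhibitor; higher value means more JC-1 retained so stronger ABCB1 efflux block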
GRK2 aptamer HTS – human GRK2 inhibition via aptamer displacement; P25098; bead flow cytometry, FAM-aptamer displacement from GRK2; inhibition of aptamer binding, % at 10 µM; 0.59% of 330,000 active;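 active = inhibition of aptamer binding above 40%, roughly 3 SD of noise, on plates passing a quality check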;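 note: median bead fluorescence of bound FAM aptamer so fluorescent compounds give negative values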
ABCG2 block – inhibitors of human ABCG2 transporter, ABCB1 counter-screen. 0.1% of 190,000 active. Q9UNQ0. inhibition, % at 6.6 µM. IgMXP3 cells, JC-1 efflux, flow cytometry;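 active = inhibition above 80%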;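 note: 0% = DMSO and 100% = nicardipine control wells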
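Test system: IgMXP3 cells (ABCG2) mixed with DDAO far-red-labelled CCRF-Adr cells (ABCB1). Reagent: JC-1 transporter substrate. Compound dosing: single test compound dose, 6.6 µM final. Times: 10 min compound exposure, 25 °C. Detection: flow cytometry of retained JC-1 fluorescence. Read-out basis: efflux inhibition in percent versus controls. Controls: nicardipine and DMSO wells.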
Tn6 DDE FP – DD(E)-Tn6 binding inhibition, primary FP screen; P02675; Fibrin DD(E) TRITC-Tn6 fluorescence polarization displacement; inhibition, % at 8.3 µM; 0.21% of 370,000 active; AID 720509;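 active = inhibition above a per-campaign cutoff: mean of compounds within control limits plus 3 SD, cut at about 15% in these data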;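 note: 0% = median of all compound wells on the plate and 100% = blocking peptide control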
Target sequence (P02675 whole entry, looked up): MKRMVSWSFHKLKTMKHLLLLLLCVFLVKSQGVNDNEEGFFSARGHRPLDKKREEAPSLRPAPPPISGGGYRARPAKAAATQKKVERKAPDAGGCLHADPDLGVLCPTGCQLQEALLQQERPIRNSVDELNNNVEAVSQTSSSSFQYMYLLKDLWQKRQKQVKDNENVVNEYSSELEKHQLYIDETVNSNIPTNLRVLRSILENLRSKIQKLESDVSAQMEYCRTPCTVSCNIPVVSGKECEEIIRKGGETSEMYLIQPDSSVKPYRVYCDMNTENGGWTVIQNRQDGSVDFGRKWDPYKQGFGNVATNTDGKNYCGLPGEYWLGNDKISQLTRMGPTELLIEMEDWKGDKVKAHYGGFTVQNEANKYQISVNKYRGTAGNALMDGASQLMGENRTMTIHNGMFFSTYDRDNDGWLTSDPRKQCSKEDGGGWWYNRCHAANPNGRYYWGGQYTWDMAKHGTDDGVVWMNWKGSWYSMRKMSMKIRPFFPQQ
Ins promoter up – MIN6 insulin promoter up-regulation. MIN6 insulin promoter-GFP reporter, high-content imaging; hits give high values. z-score at 5 µM. 0.3% of 190,000 active;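 active = z-score above 3 at 5 µM with at least 500 cells counted in the well; inconclusive = wells under 500 cells, flagged as cytotoxic or low count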
DDE Tn7 FP inh – DD(E)-Tn7 binding inhibition, primary FP screen; P02675; FP displacement of FITC-Tn7 peptide from fibrin DD(E); 0% = median of compound wells per plate; inhibition, % at 8.3 µM; 0.13% of 370,000 active;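 active = inhibition above the mean of compounds falling within the control limits plus 3 SD of them, cut at about 14% in these data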;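 note: 0% = plate median of compound wells and 100% = 10 µM Aha-Tn7 peptide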
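system = human fibrin DD(E) protein | quantity = DD(E) 2 µM final | medium = Tris/NaCl/CaCl2 buffer, pH 7.8 | also added = labelled Tn7 tracer, 0.1 µM | compound dosing = single point at 8.3 µM | timing = compound with protein 10 min, then 3 h after probe, room temperature | signal = FP measurement | benchmarks = Aha-Tn7 high control | repeats = one replicate per compound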
GRK2 CP1 – human GRK2 inhibition confirmation, cherry pick 1; shares compounds with GRK2 aptamer HTS; bead-bound GRK2, FAM-aptamer displacement, flow cytometry; aptamer displacement, % at 10 µM; 4% of 2,000 active;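 active = aptamer displacement above 40%, near three times the noise of non-fluorescent compounds, on plates passing quality checks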;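 note: negative values mostly reflect intrinsic compound fluorescence rather than true enhancement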
FAM quench CP1 – quenches fluorescent RNA aptamer, GRK2 hit artifact; shares compounds with GRK2 aptamer HTS; Carboxyfluorescein RNA aptamer on beads, flow cytometry quenching; hits give low values; fluorescence response (% of DMSO), % at 10 µM; 2,000 tested, under 10 active;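 active = compounds that quench the bead-bound fluorescent RNA probe, cutting fluorescence to under half of the solvent control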;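 note: counterscreen run without GRK2 so only probe quenching by compound is measured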
GRK2 CP2 – confirmation of human GRK2 inhibitors binding RNA aptamer site; shares compounds with GRK2 aptamer HTS; bead-bound GRK2, FAM-aptamer displacement, flow cytometry; inhibition of aptamer binding, % at 10 µM; 360 tested, under 10 active;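 active = inhibition of aptamer binding above 40%, about triple the noise seen with nonglowing compounds, on plates passing quality control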;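 note: negative values mostly come from compounds that fluoresce themselves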
FAM quench CP2 – quenches fluorescent RNA aptamer, GRK2 hit artifact; 360 tested, under 10 active; AID 588494; carboxyfluorescein RNA aptamer beads, flow cytometry quenching; hits give low values; shares compounds with GRK2 aptamer HTS; fluorescence response vs DMSO, % at 10 µM;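 active = response vs DMSO under 50%, meaning signal dropped by over half, treated as fluorescence quencher; inconclusive = no clear call, values can overlap the other calls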;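 note: labelled aptamer on streptavidin beads without GRK2 as a quench counter-screen; 100% = bead fluorescence of DMSO wells and lower means quenching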
An asterisk follows results filed as active; ? = inconclusive; · = not tested or not shown. Shown are actives, neighbours in structure and some others; about 0.99% of the full set was active somewhere.

SMILES	ABCB1 inh	GRK2 aptamer HTS	ABCG2 block	Tn6 DDE FP	Ins promoter up	DDE Tn7 FP inh	GRK2 CP1	FAM quench CP1	others
CCCCCN(C(=O)CCC(=O)OCc1ccccc1F)c1c(N)n(CCCC)c(=O)[nH]c1=O	·	2.0	·	4.4	·	-3.2	·	·
CCOc1ccccc1NC(=O)CCC(=O)Nc1ccccc1OCC	-0.3	0.0	4.5	4.5	0.19	0.9	·	·
CC(C)CN1C(=O)[C@@]2(CC(=O)N(C)C2c2ccccc2)c2cc(-n3cc(-c4ccccc4)nn3)ccc21 (some centres undefined)	·	·	·	-4.1	·	-5.1	·	·
CC1CCC/C(=C\Nc2ccc3c(c2)OCO3)C1=O (centres undefined)	0.1	5.0	1.7	11.4	0.23	3.7	·	·
O=c1[nH]c(CN2CCN(C/C=C/c3ccccc3)CC2)nc2ccccc12	0.5	2.0	1.6	-6.0	-0.76	2.5	·	·	GRK2 CP2=19.1;FAM quench CP2=98.0
N#CCOc1nc(N2CCOCC2)nc(N2CCOCC2)n1	0.2	3.0	2.0	9.9	-0.83	-2.8	·	·
O=C(NCCc1ccccc1)OCc1cn(Cc2cccc(F)c2F)nn1	·	·	·	-0.1	·	1.9	·	·
OC(c1ccc(OCc2ccccc2)cc1)c1nnc(-c2ccccc2)o1 (centres undefined)	0.3	5.0	1.2	6.2	0.7	-1.9	-0.5	98.0
COc1cccc(C(=O)N2CCC(Oc3cccnc3)CC2)c1	·	·	·	-0.8	·	5.6	·	·
C[N+]1=C(/C=C/Nc2ccccc2Cl)C(C)(C)c2ccccc21	1.6	1.0	-1.2	6.8	·	2.5	·	·
CCOc1ccc(OCC)c(NC(=O)CN2CCN(C(=O)c3ccco3)CC2)c1	-0.9	0.0	-0.2	13.3	0.32	-6.3	·	·
COc1ccc(CNC(=O)c2cc3c(=O)n4cccc(C)c4nc3n(CC3CCCO3)c2=N)cc1 (centres undefined)	·	0.0	·	-5.0	·	0.1	-1.6	96.8
CNC(=O)c1c(NC(=O)CCS(=O)(=O)c2ccccc2)sc2c1CCN(C(=O)OC)C2	·	30.0	·	1.5	·	-10.9	·	·	GRK2 CP2=12.7;FAM quench CP2=104.0
COCCN=C1S/C(=C\c2cc(C)n(-c3ccc(F)cc3F)c2C)C(=O)N1C	·	·	·	-1.3	·	-2.2	·	·
N#CCc1ccc(NS(=O)(=O)c2ccc(C3CCCCC3)cc2)cc1	0.2	78.0*	-2.0	-4.4	0.07	-6.4	0.5	96.5
COc1ccc(Cc2cc(NCc3ccccc3)c3ncn(C(C)C)c3c2)cc1	·	97.0*	·	-1.6	·	-0.4	·	·	GRK2 CP2=-24.2;FAM quench CP2=101.0
COc1ccc(/C=N/Nc2ncc(Br)cn2)c(OC)c1	-0.4	45.0*	1.3	1.1	·	11.0	24.9	98.6
CCn1cnc2cc(NCc3ccc(Br)cc3)ccc21	·	44.0*	·	8.4	·	4.5	1.5	104.8
CC(C)(C(=O)c1ccccc1)/[N+]([O-])=C/c1ccc(Br)cc1	·	60.0*	·	·	·	·	-3.2	102.2
COC(=O)[C@H]1C[C@@]2(C)c3ccccc3N(S(=O)(=O)c3ccccc3)[C@H]2N1C(=O)CNC1CCCCC1	·	·	·	-4.6	·	-7.5	·	·
OC(c1ccccc1)(c1ccccc1)C1CCN(CCCOc2ccc(Br)cc2)CC1	·	·	·	6.1	·	-15.3	·	·
O=C(O)c1cc(O)c2c(c1)[C@H]([C@H]1c3cc(C(=O)O)cc(O)c3C(=O)c3c(O[C@@H]4O[C@H](CO)[C@@H](O)[C@H](O)[C@H]4O)cccc31)c1cccc(OC3O[C@H](CO)[C@@H](O)[C@H](O)[C@H]3O)c1C2=O (some centres undefined)	·	99.0*	·	-37.7	·	4.5	30.3	95.2
Cc1nc2sc(C(=O)NCc3ccncc3)c(N)c2c(C)c1Cl	·	·	·	-2.9	·	-5.0	·	·
CCC(=O)N1CCc2cc(Br)c(S(=O)(=O)N3CCCC(C(=O)NC(C)(C)C)C3)cc21 (centres undefined)	·	·	·	1.5	·	2.7	·	·
CC(C)(C)c1ccc(-c2nnc(SCC(=O)Nc3ccc(Oc4ccccc4)cc3)n2Cc2ccco2)cc1	·	·	·	-1.7	·	-3.0	·	·
SMILES	ABCB1 inh	GRK2 aptamer HTS	ABCG2 block	Tn6 DDE FP	Ins promoter up	DDE Tn7 FP inh	GRK2 CP1	FAM quench CP1	others
C[C@H](CO)N1C[C@H](C)[C@@H](CN(C)C(=O)Nc2ccnc(N3CCOCC3)c2)OCc2cn(nn2)CCCC1=O	·	·	·	3.5	·	-5.0	·	·
Cc1cccc(NC(=O)CNCC(=O)Nc2cccc(C)c2C)c1C	·	5.0	·	0.2	·	3.9	·	·
Cc1ccc(S(=O)(=O)NCCOC(=O)Nc2sc(=S)n(C)c2C)cc1	0.1	96.0*	1.5	4.3	0.91	-0.2	-5.3	101.5
COc1ccc(CNC(=O)CN2C(=O)NC(C)(c3ccc(C(C)(C)C)cc3)C2=O)cc1 (centres undefined)	·	0.0	·	2.5	·	7.3	·	·
C[C@H]1COc2cc(N3CCSCC3)ccc2S(=O)(=O)N1C	·	·	·	0.3	·	-0.7	·	·
CCCN1CCCCC(NC(=O)c2c(F)cccc2F)C1=O (centres undefined)	·	·	·	1.1	·	-3.2	·	·
COc1ccc(S[C@]2(C(=O)N3CCOCC3)CC(=O)N(c3ccc(OC)cc3)[C@@H]2c2ccc(OC)cc2)cc1	·	·	·	0.3	·	0.6	·	·
CC1(c2nnnn2Cc2ccccc2)CCCCC(=O)N1Cc1cccs1 (centres undefined)	·	·	·	6.9	·	11.0	·	·
CC1CCC2(CCC(=O)N2CCCOC(=O)c2ccccc2)CC1 (centres undefined)	·	·	·	4.4	·	4.8	·	·
O=c1c2ccccc2nc2n1CCc1c-2[nH]c2ccccc12	·	19.0	·	-0.8	·	0.0	3.2	95.3
O=C(CCc1ccccc1)N[C@H]1[C@H](O)CCC[C@@]12C(=O)N(Cc1ccccc1)c1ccc(-c3ccccc3)cc12	·	·	·	-2.2	·	-0.9	·	·
COC(=O)[C@]12C[C@H](CC(=O)N3CCN(C(=O)c4ccco4)CC3)C(=O)N(CCc3ccc(OC)c(OC)c3)C1=C[C@H](C(C)C)O[C@@H]2C1CC1	·	·	·	3.1	·	-5.3	·	·
COc1ccc(C2=NN(c3ccc(C=O)cc3)C(c3ccccc3)C2)cc1 (centres undefined)	·	3.0	·	·	·	·	·	·
C=C(C)CSc1nc2sc3c(c2c(=O)n1-c1ccccc1)CCN(C)C3	·	37.0	·	-4.0	·	-5.6	1.0	94.6
Cc1c(Cl)cccc1NS(=O)(=O)c1ccc2c(c1)C1C=CCC1C(c1ccc(C(=O)O)cc1)N2 (centres undefined)	2.9	52.0*	8.7	·	0.62	·	3.7	93.3
Cc1ccc(C(=O)Nc2cccc(-c3ccc(N4CCOCC4)nn3)c2)cc1	·	2.0	·	-2.2	·	-8.1	1.1	102.3
COc1ccccc1C=NN=C(N)C(N)=NN=Cc1ccccc1OC	·	·	·	-9.5	·	-0.4	·	·
